Assay results taken from ChEMBL document CHEMBL3243953, “5-Aryl-1,5-dihydro-2H-1,4-benzodiazepin-2-one derivatives as antianxiety agents” (J Med Chem, 1977).

Tests used:
Mus musculus [1] = test: Anticonvulsant activity in po dosed mouse assessed as inhibition of pentylene-tetrazole-induced convulsion; assay type: functional
Outline: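 Antagonism of pentylenetetrazole-induced convulsions in orally dosed mice, used as a measure of tranquilizing activity; ED50 (mg/kg) reported.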

Mus musculus [2] = test: Muscle relaxant activity in po dosed mouse assessed as muscle relaxation by rotarod test; assay type: functional
Outline: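 Rotarod performance test in mice after oral dosing, used as a measure of muscle relaxant activity; result expressed as ED50 (mg/kg).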

[3] = Acute toxicity in po dosed mouse; assay type: organism-based; conditions: in vivo
Outline: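 Mice dosed orally; acute toxicity expressed as LD50 (mg/kg), calculated by the Bliss method.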

Mus musculus [4] = test: Anticonvulsant activity in po dosed mouse by maximal electroshock test; assay type: functional
Outline: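 Maximal electroshock test in mice after oral dosing, used as a measure of anticonvulsant activity; ED50 (mg/kg) reported.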

| SMILES | ED50 (Mus musculus [1]) [mg/kg] | ED50 (Mus musculus [2]) [mg/kg] | LD50 [3] [mg/kg] | ED50 (Mus musculus [4]) [mg/kg] |
| --- | --- | --- | --- | --- |
| CC(=O)OC1(c2ccccc2)c2cc([N+](=O)[O-])ccc2NC(=O)CN1[N+](=O)[O-] (stereo unspecified) | 58 | > 100 | > 1000 | > 100 |
| O=C1Nc2ccc([N+](=O)[O-])cc2C(c2ccccc2)=NC1OCCCl (stereo unspecified) | 9.2 | > 100 | > 1000 | > 100 |
| O=C1Nc2ccc([N+](=O)[O-])cc2C(c2ccccc2)=NC1OCCO (stereo unspecified) | 9.2 | > 100 | > 1000 | > 100 |
| COC1(c2ccccc2)N=CC(=O)N(C)c2ccc([N+](=O)[O-])cc21 (stereo unspecified) | 0.7 | 5.2 | 750 | 76 |
| CNC1=NC(c2ccccc2)c2cc([N+](=O)[O-])ccc2N(C)C1=O (stereo unspecified) | > 100 | > 100 | > 1000 | > 100 |
| COC1(c2ccccc2)c2cc(Cl)ccc2N(C)C(=O)CN1[N+](=O)[O-] (stereo unspecified) | > 100 | > 100 | > 1000 | > 100 |
| O=C1Nc2ccc(Cl)cc2C(c2ccccc2)=NC1OCCO (stereo unspecified) | 36 | > 100 | > 1000 | > 100 |
| N#CC1N=C(c2ccccc2)c2cc([N+](=O)[O-])ccc2NC1=O (stereo unspecified) | > 100 | > 100 | > 1000 | > 100 |
| COC1(c2ccccc2)N=CC(=O)Nc2ccc(Cl)cc21 (stereo unspecified) | 1.6 | 28.1 | > 1000 | > 100 |
| COC1(c2ccccc2)c2cc(Cl)ccc2NC(=O)CN1[N+](=O)[O-] (stereo unspecified) | > 100 | > 100 | > 1000 | > 100 |
| COC1(c2ccccc2)N=CC(=O)N(C)c2ccc(Cl)cc21 (stereo unspecified) | 0.7 | 27.5 | > 1000 | 53 |
| CN1C(=O)CN=C(c2ccccc2)c2cc(Cl)ccc21 [DIAZEPAM] | 1.2 | 14.4 | – | 62.2 |
| N#CC1N=C(c2ccccc2)c2cc(Cl)ccc2NC1=O (stereo unspecified) | 14 | > 100 | > 1000 | > 100 |
| O=C1Nc2ccc(Cl)cc2C(c2ccccc2)=NC1OCCCl (stereo unspecified) | 13 | > 100 | > 1000 | > 100 |
| NC1N=C(c2ccccc2)c2cc(Cl)ccc2NC1=O (stereo unspecified) | 85 | > 100 | > 1000 | > 100 |
| O=C1Nc2ccc(Cl)cc2C(c2ccccc2)=NC1NO (stereo unspecified) | 32 | > 100 | > 1000 | > 100 |
| COC1(c2ccccc2)N=CC(=O)Nc2ccc([N+](=O)[O-])cc21 (stereo unspecified) | 1.4 | 19.1 | > 1000 | > 100 |
| COC1(c2ccccc2)c2cc([N+](=O)[O-])ccc2NC(=O)CN1[N+](=O)[O-] (stereo unspecified) | 13 | > 100 | > 1000 | > 100 |
